{"source": "ChEMBL document CHEMBL4354826", "about": "“Structure-Based Discovery of SD-36 as a Potent, Selective, and Efficacious PROTAC Degrader of STAT3 Protein” (J Med Chem, 2019)", "key": {"[1]": {"biological_target": "Protein cereblon/Signal transducer and activator of transcription 5A (Homo sapiens) (UniProt P42229+Q96SW2)", "sequence (P42229 whole entry, looked up)": "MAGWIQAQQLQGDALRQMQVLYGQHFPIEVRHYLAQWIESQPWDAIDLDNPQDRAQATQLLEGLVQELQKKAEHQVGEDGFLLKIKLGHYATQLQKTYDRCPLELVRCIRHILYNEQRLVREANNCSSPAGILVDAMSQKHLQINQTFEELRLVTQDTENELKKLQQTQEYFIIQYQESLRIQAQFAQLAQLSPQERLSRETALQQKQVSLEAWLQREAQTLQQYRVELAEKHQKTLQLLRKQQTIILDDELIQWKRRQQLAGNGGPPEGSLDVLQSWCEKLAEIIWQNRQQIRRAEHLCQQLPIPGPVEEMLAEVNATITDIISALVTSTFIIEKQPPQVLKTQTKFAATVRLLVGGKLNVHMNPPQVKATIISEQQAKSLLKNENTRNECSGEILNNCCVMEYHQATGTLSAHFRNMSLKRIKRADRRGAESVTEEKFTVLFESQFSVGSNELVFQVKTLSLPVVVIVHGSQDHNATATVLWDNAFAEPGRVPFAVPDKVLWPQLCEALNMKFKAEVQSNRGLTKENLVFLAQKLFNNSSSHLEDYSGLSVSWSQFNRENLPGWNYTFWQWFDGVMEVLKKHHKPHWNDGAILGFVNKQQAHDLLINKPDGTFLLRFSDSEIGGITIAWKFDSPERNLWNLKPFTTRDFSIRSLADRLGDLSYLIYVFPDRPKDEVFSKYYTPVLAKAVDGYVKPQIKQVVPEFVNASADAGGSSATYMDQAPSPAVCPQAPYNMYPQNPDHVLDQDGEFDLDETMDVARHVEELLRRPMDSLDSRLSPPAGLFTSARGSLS", "sequence (Q96SW2 whole entry, looked up)": "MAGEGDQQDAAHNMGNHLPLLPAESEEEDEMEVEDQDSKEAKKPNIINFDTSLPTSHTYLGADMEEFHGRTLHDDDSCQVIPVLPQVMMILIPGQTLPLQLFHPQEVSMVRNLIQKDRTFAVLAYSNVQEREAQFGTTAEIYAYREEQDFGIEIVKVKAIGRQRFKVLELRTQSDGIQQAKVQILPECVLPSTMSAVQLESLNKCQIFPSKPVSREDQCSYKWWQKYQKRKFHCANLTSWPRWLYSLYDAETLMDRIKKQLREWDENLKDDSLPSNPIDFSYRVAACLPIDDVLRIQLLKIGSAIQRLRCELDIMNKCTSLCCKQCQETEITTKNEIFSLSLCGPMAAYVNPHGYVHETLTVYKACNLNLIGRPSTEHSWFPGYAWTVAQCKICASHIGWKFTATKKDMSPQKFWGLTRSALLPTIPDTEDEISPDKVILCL", "experiment": "Protac activity at CRBN/STAT5A in human SUDHL1 cells assessed as degradation of STAT5A at 0.01 to 10 uM incubated for 18 hrs by Western blot analysis", "type": "cell-based", "procedure,_shortened": "(§1)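 SU-DHL-1 cells treated 18 h with test compound at 0.01–10 μM, or control compounds at 10 μM. Lysates separated by SDS–PAGE, transferred to PVDF, blocked 1 h in 5% blocker/TBST, probed for each STAT protein, and detected by chemiluminescence.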"}, "[2]": {"biological_target": "Protein cereblon/Signal transducer and activator of transcription 6 (Homo sapiens) (UniProt P42226+Q96SW2)", "sequence (P42226 2-847 limits assumed)": "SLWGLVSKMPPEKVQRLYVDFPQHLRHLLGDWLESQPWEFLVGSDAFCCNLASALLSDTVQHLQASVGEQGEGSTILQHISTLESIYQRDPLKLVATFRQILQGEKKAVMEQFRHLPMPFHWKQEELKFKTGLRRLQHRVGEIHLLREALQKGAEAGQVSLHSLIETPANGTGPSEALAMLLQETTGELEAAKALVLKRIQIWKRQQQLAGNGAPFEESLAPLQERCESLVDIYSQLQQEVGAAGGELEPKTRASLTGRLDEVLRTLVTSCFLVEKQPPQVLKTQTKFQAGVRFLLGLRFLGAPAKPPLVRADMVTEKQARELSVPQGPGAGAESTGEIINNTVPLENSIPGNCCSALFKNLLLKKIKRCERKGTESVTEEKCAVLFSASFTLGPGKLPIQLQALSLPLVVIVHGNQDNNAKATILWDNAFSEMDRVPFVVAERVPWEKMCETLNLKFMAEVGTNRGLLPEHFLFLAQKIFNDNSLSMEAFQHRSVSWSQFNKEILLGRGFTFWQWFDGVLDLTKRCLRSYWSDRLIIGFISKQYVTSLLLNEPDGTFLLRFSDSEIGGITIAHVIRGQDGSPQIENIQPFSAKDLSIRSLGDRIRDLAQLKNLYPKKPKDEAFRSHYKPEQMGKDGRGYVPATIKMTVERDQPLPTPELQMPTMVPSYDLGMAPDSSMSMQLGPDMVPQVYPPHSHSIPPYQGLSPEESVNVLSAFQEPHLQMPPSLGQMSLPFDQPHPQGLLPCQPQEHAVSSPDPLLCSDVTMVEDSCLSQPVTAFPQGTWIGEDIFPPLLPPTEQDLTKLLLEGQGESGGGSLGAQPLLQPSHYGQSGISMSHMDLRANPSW", "sequence (Q96SW2 whole entry partner)": "as the sequence (Q96SW2 whole entry, looked up) above", "experiment": "Protac activity at CRBN/STAT6 in human SUDHL1 cells assessed as degradation of STAT6 at 0.01 to 10 uM incubated for 18 hrs by Western blot analysis", "type": "cell-based", "procedure,_shortened": "as §1"}, "Homo sapiens": {"species": "Homo sapiens", "experiment": "Selectivity index, ratio of protac activity at CRBN/STAT5B in human MOLM16 cells to protac activity at CRBN/STAT3 in human MOLM16 cells", "type": "cell-based", "procedure,_shortened": "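Molm-16 cells treated 4 h with compound at 0.01–10 μM, or controls at 10 μM. Western blot of lysates: SDS–PAGE, PVDF, 1 h block in 5% blocker/TBST, primary and secondary antibodies, chemiluminescent detection. STAT1, -2, -4, -5A/B and -6 levels read against STAT3 to give degradation selectivity.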"}, "[3]": {"biological_target": "T1, Signal transducer and activator of transcription 1-alpha/beta (Homo sapiens, UniProt P42224)", "T1 sequence (P42224 whole entry)": "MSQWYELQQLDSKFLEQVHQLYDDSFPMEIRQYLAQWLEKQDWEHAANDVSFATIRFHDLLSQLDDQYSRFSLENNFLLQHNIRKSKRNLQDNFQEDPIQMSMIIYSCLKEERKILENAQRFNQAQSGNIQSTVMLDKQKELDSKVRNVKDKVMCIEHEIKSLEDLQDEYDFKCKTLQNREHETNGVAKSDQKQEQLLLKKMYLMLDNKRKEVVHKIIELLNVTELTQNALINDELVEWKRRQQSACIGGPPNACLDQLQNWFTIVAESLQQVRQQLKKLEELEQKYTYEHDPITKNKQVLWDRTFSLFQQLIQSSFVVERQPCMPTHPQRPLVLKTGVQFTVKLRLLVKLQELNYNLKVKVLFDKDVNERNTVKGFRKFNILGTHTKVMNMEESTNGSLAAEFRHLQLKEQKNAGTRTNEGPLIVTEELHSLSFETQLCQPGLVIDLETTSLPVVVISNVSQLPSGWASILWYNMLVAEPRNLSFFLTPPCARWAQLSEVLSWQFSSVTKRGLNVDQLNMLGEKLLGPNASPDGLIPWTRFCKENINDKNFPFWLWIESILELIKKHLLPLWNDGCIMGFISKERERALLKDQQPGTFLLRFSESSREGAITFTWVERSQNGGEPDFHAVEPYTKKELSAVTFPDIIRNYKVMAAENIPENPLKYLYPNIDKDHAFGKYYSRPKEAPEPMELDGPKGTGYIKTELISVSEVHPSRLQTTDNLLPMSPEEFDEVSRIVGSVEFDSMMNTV", "experiment": "Binding affinity to recombinant human His/SUMO-tagged STAT1 (132 to 713 residues) expressed in Escherichia coli Rosetta (DE3) incubated for 1 hr by fluorescence polarization assay"}}, "note": "Activity calls are given as the source filed them. The calls are words filed in the database; no cut-off is given here.", "data": [{"compound": "NC(=O)CC[C@H](NC(=O)[C@@H]1CC[C@@H]2CCN(C(=O)CCCCCC#Cc3cccc4c3CN(C3CCC(=O)NC3=O)C4=O)C[C@H](NC(=O)c3cc4cc(C(F)(F)P(=O)(O)O)ccc4[nH]3)C(=O)N21)C(=O)NC(c1ccccc1)c1ccccc1", "note": "(some centres undefined)", "values": [{"measurement": "Activity", "setting": "[1]", "value": "inactive"}, {"measurement": "Activity", "setting": "[2]", "value": "inactive"}, {"measurement": "Ratio", "setting": "Homo sapiens", "value": "> 100"}, {"measurement": "Kd", "setting": "[3]", "value": 1, "unit": "µM"}]}]}
